8 compounds from PubChem BioAssay AID602209 (Southern Research Specialized Biocontainment Screening …, 2012) can be followed below.

pIC50: −log10 of the molar value. Calls of active or inactive are those of the source.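 The calls were made as follows: active = inhibition of 30% or more at any tested concentration; inactive = the rest.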

In this assay the target is M17 leucyl aminopeptidase (Plasmodium falciparum 3D7). As to the kind of experiment: PfM17LAP leucine aminopeptidase inhibitors, dose response, counter-screen for PfM1AAP inhibitor project, biochemical, QFRET, set 2 (AID 602209). Particulars: recombinant PfM17LAP, H-Leu-NHMec fluorogenic cleavage. A digest of the protocol:
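Test system: Recombinant Plasmodium falciparum M17 leucine aminopeptidase enzyme | Amount: Recombinant PfM17LAP enzyme at 5 µg/mL final | Read-out: % inhibition and IC50 via 4-parameter fit | Compound: 100–0.2 µM, 2-fold dilutions | Repeats: Triplicate | Detection: Fluorescence of released NHMec leaving group | Timing: Reaction 90 min, room temperature | Buffer or medium: Tris-HCl pH 7.5 plus CoCl2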

For `O=C(NCc1ccc(F)cc1)C1CCN(S(=O)(=O)c2ccc(Br)s2)CC1`, the pIC50 was 5.06. For the compound `CC[C@H](C)[C@H](NC(=O)c1ccc(C(C)(C)C)cc1)C(=O)NCc1ccc(Cl)cc1`, where the note is “at 100 µM (top of the series)”, the inhibition result was “inactive”.

In the case of `O=C(NCc1ccc(Cl)cc1)C1CCN(S(=O)(=O)c2ccc(Br)s2)CC1`, the pIC50 was 4.41. On to `O=C(NCc1ccc2c(c1)OCO2)C1CCN(S(=O)(=O)c2ccc(Br)s2)CC1`, for which the pIC50 was 5.45. On to `CC[C@H](C)[C@H](NS(=O)(=O)c1ccc(Br)s1)C(=O)NCc1ccc2c(c1)OCO2`, for which the inhibition result (at 100 µM (top of the series)) was “inactive”.

`CC[C@H](C)[C@H](NS(=O)(=O)c1ccc(Br)s1)C(=O)NCc1ccc(Cl)cc1`: the inhibition entry (at 100 µM (top of the series)) was “inactive”. As to `O=C(NCc1ccccc1)C1CCN(S(=O)(=O)c2ccc(Br)s2)CC1`, the pIC50 was 5.45. Regarding `CC[C@H](C)[C@H](NC(=O)c1ccc(C(C)(C)C)cc1)C(=O)NCc1ccc2c(c1)OCO2`, under “at 1.56 µM (top of the series)”, the inhibition entry is “inactive”.
